Assays:
[1] = test system: HepG2; assay: Cytotoxicity against human HepG2 cells assessed as reduction in cell viability incubated for 72 hrs by MTT assay; type: functional, cell-based; conditions: HepG2, 72 h
How it was run: (§1)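 Cells grown in MEM with 10% FBS; about 4×10^3 cells per well, pre-incubated 24 h at 37 °C in 5% CO2, then exposed to compound for 72 h. Seven concentrations, threefold serial dilution from 100 ug/mL initial. MTT at 5 µg/mL terminal concentration for 4 h; formazan dissolved in DMSO, absorbance read at 492 nm against 630 nm reference. IC50 is the average of two determinations.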

[2] = test system: A549; assay: Cytotoxicity against human A549 cells assessed as reduction in cell viability incubated for 72 hrs by MTT assay; type: functional, cell-based; conditions: A549, 72 h; how it was run: as §1
[3] = test system: PC-3; assay: Cytotoxicity against human PC3 cells assessed as reduction in cell viability incubated for 72 hrs by MTT assay; type: functional, cell-based; conditions: PC-3, 72 h; how it was run: as §1
[4] = test system: MCF7; assay: Cytotoxicity against human MCF7 cells assessed as reduction in cell viability incubated for 72 hrs by MTT assay; type: functional, cell-based; conditions: MCF7, 72 h; how it was run: as §1
[5] = biological target: Serine/threonine-protein kinase B-raf (Homo sapiens, UniProt P15056); assay: Inhibition of BRAF (unknown origin) incubated for 10 mins using FAM-labeled peptide and ATP by mobility shift assay
[6] = biological target: Vascular endothelial growth factor receptor 2 (Homo sapiens, UniProt P35968); assay: Inhibition of VEGFR2 (unknown origin) incubated for 10 mins using FAM-labeled peptide and ATP by mobility shift assay
Chain of Vascular endothelial growth factor receptor 2 (P35968 whole entry): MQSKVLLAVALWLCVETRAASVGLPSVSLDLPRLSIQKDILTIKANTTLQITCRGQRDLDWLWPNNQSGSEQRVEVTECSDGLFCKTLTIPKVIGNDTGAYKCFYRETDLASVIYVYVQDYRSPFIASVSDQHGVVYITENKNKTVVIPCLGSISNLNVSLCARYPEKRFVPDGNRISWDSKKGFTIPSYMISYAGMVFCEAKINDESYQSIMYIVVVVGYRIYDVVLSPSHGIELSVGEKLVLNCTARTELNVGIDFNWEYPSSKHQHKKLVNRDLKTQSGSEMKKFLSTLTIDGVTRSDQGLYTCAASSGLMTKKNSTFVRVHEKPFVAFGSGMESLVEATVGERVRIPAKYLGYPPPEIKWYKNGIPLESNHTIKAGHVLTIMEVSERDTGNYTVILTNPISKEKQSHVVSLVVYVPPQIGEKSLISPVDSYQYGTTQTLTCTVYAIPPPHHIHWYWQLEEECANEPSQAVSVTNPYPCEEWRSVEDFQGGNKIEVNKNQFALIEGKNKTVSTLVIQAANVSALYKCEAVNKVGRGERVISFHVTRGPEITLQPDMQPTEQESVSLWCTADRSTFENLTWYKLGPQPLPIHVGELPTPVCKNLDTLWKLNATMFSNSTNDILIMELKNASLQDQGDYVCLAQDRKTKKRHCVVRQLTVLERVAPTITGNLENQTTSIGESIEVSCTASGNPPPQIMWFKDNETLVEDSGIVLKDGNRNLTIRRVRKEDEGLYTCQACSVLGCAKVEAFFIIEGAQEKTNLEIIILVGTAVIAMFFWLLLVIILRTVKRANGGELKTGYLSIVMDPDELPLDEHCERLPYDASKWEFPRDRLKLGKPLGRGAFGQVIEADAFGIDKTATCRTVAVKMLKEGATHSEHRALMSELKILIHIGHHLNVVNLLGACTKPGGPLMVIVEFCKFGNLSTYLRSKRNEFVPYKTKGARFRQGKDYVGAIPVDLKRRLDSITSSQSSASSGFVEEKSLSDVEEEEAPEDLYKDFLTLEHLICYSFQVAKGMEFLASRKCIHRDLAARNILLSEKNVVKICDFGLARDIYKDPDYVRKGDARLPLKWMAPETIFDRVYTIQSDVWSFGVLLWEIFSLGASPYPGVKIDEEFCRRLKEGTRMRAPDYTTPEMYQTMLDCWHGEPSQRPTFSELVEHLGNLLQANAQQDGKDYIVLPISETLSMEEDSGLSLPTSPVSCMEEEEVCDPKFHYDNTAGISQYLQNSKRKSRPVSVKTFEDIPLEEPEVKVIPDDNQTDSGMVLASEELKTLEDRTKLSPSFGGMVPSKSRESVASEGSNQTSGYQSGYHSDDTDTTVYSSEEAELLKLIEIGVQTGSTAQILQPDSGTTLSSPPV

Chain of Serine/threonine-protein kinase B-raf (P15056 whole entry): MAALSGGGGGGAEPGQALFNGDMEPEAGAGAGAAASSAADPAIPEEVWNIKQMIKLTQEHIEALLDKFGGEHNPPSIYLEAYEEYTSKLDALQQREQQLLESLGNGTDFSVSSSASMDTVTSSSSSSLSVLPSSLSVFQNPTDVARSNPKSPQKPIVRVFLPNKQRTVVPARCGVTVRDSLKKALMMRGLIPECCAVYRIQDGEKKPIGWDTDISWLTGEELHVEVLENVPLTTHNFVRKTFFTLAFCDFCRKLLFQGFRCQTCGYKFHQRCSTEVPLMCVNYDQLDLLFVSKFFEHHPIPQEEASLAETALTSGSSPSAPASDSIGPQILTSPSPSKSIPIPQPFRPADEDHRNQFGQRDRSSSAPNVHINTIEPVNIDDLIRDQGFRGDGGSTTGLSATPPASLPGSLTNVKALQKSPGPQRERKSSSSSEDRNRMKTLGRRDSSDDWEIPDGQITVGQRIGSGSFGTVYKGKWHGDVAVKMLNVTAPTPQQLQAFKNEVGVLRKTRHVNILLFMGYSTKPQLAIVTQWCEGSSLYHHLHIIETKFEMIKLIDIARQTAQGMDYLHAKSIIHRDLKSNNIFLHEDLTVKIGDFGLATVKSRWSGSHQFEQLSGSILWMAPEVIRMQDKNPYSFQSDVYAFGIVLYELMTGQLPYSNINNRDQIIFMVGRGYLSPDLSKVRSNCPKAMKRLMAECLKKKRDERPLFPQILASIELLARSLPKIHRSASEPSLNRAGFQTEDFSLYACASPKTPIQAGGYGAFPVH

| SMILES | IC50 [1] [µM] | IC50 [2] [µM] | IC50 [3] [µM] | IC50 [4] [µM] | IC50 [5] [µM] | IC50 [6] [µM] |
| --- | --- | --- | --- | --- | --- | --- |
| CNC(=O)c1cc(Oc2ccc(C3=NNC(c4cccc(Cl)c4Cl)C3)cc2)ccn1 (configuration not stated) | 4.99 | 12.1 |  |  |  |  |
| CNC(=O)c1cc(Oc2ccc(NC(=O)Nc3ccc(Cl)c(C(F)(F)F)c3)cc2)ccn1 [SORAFENIB] |  | 2.92 | 3.18 to 3.24 |  |  |  |
| CNC(=O)c1cc(Oc2ccc(C3=NNC(c4ccc(Cl)cc4Cl)C3)cc2)ccn1 (configuration not stated) |  | 6.93 | 7.3 |  |  |  |
| CNC(=O)c1cc(Oc2ccc(C3=NNC(c4cc(OC)c(OC)c(OC)c4)C3)cc2)ccn1 (configuration not stated) | 24.3 | 37.1 | 28.3 |  |  |  |
| CNC(=O)c1cc(Oc2ccc(C3=NNC(c4ccc(Br)cc4)C3)cc2)ccn1 (configuration not stated) | 57.6 | 21 | > 50 |  |  |  |
| CNC(=O)c1cc(Oc2ccc(C3=NN(C(N)=S)C(c4ccc(Cl)cc4)C3)cc2)ccn1 (configuration not stated) | > 50 | > 50 | > 50 |  |  |  |
| CNC(=O)c1cc(Oc2ccc(C3CC(c4ccc(Br)cc4)=NN3)cc2)ccn1 (configuration not stated) | 16.9 |  |  | 15.3 |  |  |
| CNC(=O)c1cc(Oc2ccc(C3=NNC(c4ccc(OC)cc4)C3)cc2)ccn1 (configuration not stated) | 9.64 | 13.1 | 7.74 | 11 | > 50 | > 50 |
| CNC(=O)c1cc(Oc2ccc(C3CC(c4ccc([N+](=O)[O-])cc4)=NN3C(N)=S)cc2)ccn1 (configuration not stated) | > 50 | > 50 | > 50 |  |  |  |
| CNC(=O)c1cc(Oc2ccc(C3=NNC(c4ccc([N+](=O)[O-])cc4)C3)cc2)ccn1 (configuration not stated) | > 50 | 19.5 | > 50 |  |  |  |
| CNC(=O)c1cc(Oc2ccc(C3=NNC(c4ccc(OC)c(OC)c4OC)C3)cc2)ccn1 (configuration not stated) | 15.7 | 19 |  | 9.94 |  |  |
| CNC(=O)c1cc(Oc2ccc(C3=NNC(c4ccc(F)cc4)C3)cc2)ccn1 (configuration not stated) | 5.28 | 15.1 | 6.77 | 9.48 |  |  |
| CNC(=O)c1cc(Oc2ccc(C3=NNC(c4cccc([N+](=O)[O-])c4)C3)cc2)ccn1 (configuration not stated) | 26.5 |  |  | 35.4 |  |  |
| CNC(=O)c1cc(Oc2ccc(C3CC(c4ccc(Cl)cc4)=NN3)cc2)ccn1 (configuration not stated) | 10.9 | 20.5 |  | 15.3 |  |  |
| CNC(=O)c1cc(Oc2ccc(C3=NNC(c4ccc(Cl)c(Cl)c4)C3)cc2)ccn1 (configuration not stated) | 14.4 | 10.7 | 36.2 |  |  |  |
| CNC(=O)c1cc(Oc2ccc(C3=NNC(c4ccc(C#N)cc4)C3)cc2)ccn1 (configuration not stated) | 15 | 17.4 | 9.91 |  |  |  |
| CNC(=O)c1cc(Oc2ccc(C3=NN(C(N)=S)C(c4ccc(F)cc4)C3)cc2)ccn1 (configuration not stated) | > 50 | 19.4 | > 50 |  |  |  |
| CNC(=O)c1cc(Oc2ccc(C3=NNC(c4ccc(F)cc4Cl)C3)cc2)ccn1 (configuration not stated) | 11.5 | 13.7 | 24.2 |  |  |  |
| CNC(=O)c1cc(Oc2ccc(C3=NN(C(N)=S)C(c4ccc(C#N)cc4)C3)cc2)ccn1 (configuration not stated) | > 50 | > 50 | > 50 |  |  |  |
| CNC(=O)c1cc(Oc2ccc(C3=NNC(c4ccccc4)C3)cc2)ccn1 (configuration not stated) | 1.5 | 8.6 | 4.52 | 1.24 | 3.9 | 2.3 |
| CNC(=O)c1cc(Oc2ccc(C3=NN(C(N)=S)C(c4cccc([N+](=O)[O-])c4)C3)cc2)ccn1 (configuration not stated) | > 50 | > 50 | > 50 |  |  |  |
| CNC(=O)c1cc(Oc2ccc(C3CC(c4ccc([N+](=O)[O-])cc4)=NN3)cc2)ccn1 (configuration not stated) | 28.9 |  |  | 8.03 | > 50 | > 50 |
| CNC(=O)c1cc(Oc2ccc(C3=NN(C(N)=S)C(c4cccc(Cl)c4Cl)C3)cc2)ccn1 (configuration not stated) | 1.89 | > 50 | 15.9 |  |  |  |
